Converted amounts (≈) assume the structure as drawn.
What was measured:
[1] = system: Enterococcus; assay: Ratio of kcat to Km of Enterococcus APH(3')-3a
[2] = system: Escherichia coli; assay: Antibacterial activity against Escherichia coli TG1 pSF815 plasmid encoded for AAC(6')/APH(2') after 12 to 18 hrs; format: functional
In short: (§1)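 Broth microdilution. Bacterial suspension adjusted with broth to absorbance 0.08–0.1 at 625 nm, diluted further in broth, and mixed in wells with 2-fold serial dilutions of compound. Plates incubated at 35°C for 12–18 h. MIC is the lowest concentration inhibiting growth; each determination repeated at least three times.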

[3] = system: Escherichia coli; assay: Antibacterial activity against Escherichia coli TG1 pTZ19U-3 plasmid encoded for APH(3')-1 after 12 to 18 hrs; format: functional; in short: as §1
[4] = system: Enterococcus; assay: Activity of Enterococcus APH(3')-3a
[5] = system: Escherichia coli; assay: Antibacterial activity against aminoglycoside-susceptible Escherichia coli ATCC 25922 after 12 to 18 hrs; format: functional; in short: as §1
[6] = system: Escherichia coli; assay: Antibacterial activity against aminoglycoside-susceptible Escherichia coli TG1 after 12 to 18 hrs; format: functional; in short: as §1
[7] = system: Escherichia coli; assay: Antibacterial activity against Escherichia coli TG1 pET28a plasmid encoded for APH(3')-3a after 12 to 18 hrs; format: functional; in short: as §1
[8] = system: Staphylococcus aureus; assay: Antibacterial activity against aminoglycoside-susceptible Staphylococcus aureus ATCC 25923 after 12 to 18 hrs; format: functional; in short: as §1

NC[C@@H]1O[C@H](O[C@H]2[C@@H](O)[C@H](O[C@@H]3[C@@H](O)[C@H](N)C[C@H](N)[C@H]3O[C@H]3O[C@H](CN)[C@@H](O)[C@H](O)[C@H]3N)O[C@@H]2CNC(=O)[C@H]2CCCN2)[C@H](N)[C@@H](O)[C@@H]1O gave a kcat/Km [1] of 0.51 ×10⁴ /M/s, an MIC [2] of 16 µg/mL (≈ 22.5 µM) and an MIC [3] of no less than 2000 µg/mL. The Km [4] was 70 µM, the Vmax [4] was 0.72 µmol/min/mg and the kcat [4] was 0.36 s⁻¹. It also gave an MIC [5] of 8 µg/mL (≈ 11.3 µM), an MIC [6] of 8 µg/mL (≈ 11.3 µM) and an MIC [7] of 64 µg/mL (≈ 90 µM). It also gave an MIC [8] of 0.5 µg/mL (≈ 0.703 µM).
In the case of NCCCC[C@H](N)C(=O)NC[C@H]1O[C@@H](O[C@@H]2[C@@H](O)[C@H](N)C[C@H](N)[C@H]2O[C@H]2O[C@H](CN)[C@@H](O)[C@H](O)[C@H]2N)[C@H](O)[C@@H]1O[C@H]1O[C@@H](CN)[C@@H](O)[C@H](O)[C@H]1N, the kcat/Km [1] is reported as 0.51 ×10⁴ /M/s, the MIC [2] is reported as 32 µg/mL (≈ 43.1 µM) and the MIC [3] is reported as 125 µg/mL (≈ 168 µM). For the same compound, the Km [4] was 78 µM, the Vmax [4] was 0.79 µmol/min/mg and the kcat [4] was 0.4 s⁻¹. For the same compound, the MIC [5] was 16 µg/mL (≈ 21.6 µM), the MIC [6] was 16 µg/mL (≈ 21.6 µM) and the MIC [7] was 32 µg/mL (≈ 43.1 µM). The MIC [8] was 2 µg/mL (≈ 2.7 µM).
With NCCCC[C@@H](N)C(=O)NC[C@H]1O[C@@H](O[C@@H]2[C@@H](O)[C@H](N)C[C@H](N)[C@H]2O[C@H]2O[C@H](CN)[C@@H](O)[C@H](O)[C@H]2N)[C@H](O)[C@@H]1O[C@H]1O[C@@H](CN)[C@@H](O)[C@H](O)[C@H]1N the kcat/Km [1] was 0.47 ×10⁴ /M/s, the MIC [2] was 64 µg/mL (≈ 86.3 µM) and the MIC [3] was no less than 2000 µg/mL. For the same compound, the Km [4] was 75 µM, the Vmax [4] was 0.7 µmol/min/mg and the kcat [4] was 0.35 s⁻¹. It also gave an MIC [5] of 32 µg/mL (≈ 43.1 µM), an MIC [6] of 16 µg/mL (≈ 21.6 µM) and an MIC [7] of 64 µg/mL (≈ 86.3 µM). The MIC [8] was 1 µg/mL (≈ 1.35 µM).
Work on CCCCCCC(=O)NC[C@H]1O[C@@H](O[C@@H]2[C@@H](O)[C@H](N)C[C@H](N)[C@H]2O[C@H]2O[C@H](CN)[C@@H](O)[C@H](O)[C@H]2N)[C@H](O)[C@@H]1O[C@H]1O[C@@H](CN)[C@@H](O)[C@H](O)[C@H]1N yielded a kcat/Km [1] of 1 ×10⁴ /M/s, an MIC [2] of 16 µg/mL (≈ 22 µM) and an MIC [3] of no less than 2000 µg/mL. It also gave a Km [4] of 48 µM, a Vmax [4] of 0.95 µmol/min/mg and a kcat [4] of 0.48 s⁻¹. For the same compound, the MIC [5] was 16 µg/mL (≈ 22 µM), the MIC [6] was 8 µg/mL (≈ 11 µM) and the MIC [7] was 64 µg/mL (≈ 88.2 µM). The MIC [8] was 4 µg/mL (≈ 5.51 µM).
NC[C@@H]1O[C@H](O[C@H]2[C@@H](O)[C@H](O[C@@H]3[C@@H](O)[C@H](N)C[C@H](N)[C@H]3O[C@H]3O[C@H](CN)[C@@H](O)[C@H](O)[C@H]3N)O[C@@H]2CNC(=O)[C@@H]2CCCN2)[C@H](N)[C@@H](O)[C@@H]1O gave a kcat/Km [1] of 0.4 ×10⁴ /M/s, an MIC [2] of 16 µg/mL (≈ 22.5 µM) and an MIC [3] of no less than 2000 µg/mL. For the same compound, the Km [4] was 80 µM, the Vmax [4] was 0.63 µmol/min/mg and the kcat [4] was 0.32 s⁻¹. For the same compound, the MIC [5] was 16 µg/mL (≈ 22.5 µM), the MIC [6] was 16 µg/mL (≈ 22.5 µM) and the MIC [7] was 64 µg/mL (≈ 90 µM). For the same compound, the MIC [8] was 0.5 µg/mL (≈ 0.703 µM).
Compound NC[C@@H]1O[C@H](O[C@H]2[C@@H](O)[C@H](O[C@@H]3[C@@H](O)[C@H](N)C[C@H](N)[C@H]3O[C@H]3O[C@H](CN)[C@@H](O)[C@H](O)[C@H]3N)O[C@@H]2CNC(=O)CCC(=O)NC[C@H]2O[C@@H](O[C@@H]3[C@@H](O)[C@H](N)C[C@H](N)[C@H]3O[C@H]3O[C@H](CN)[C@@H](O)[C@H](O)[C@H]3N)[C@H](O)[C@@H]2O[C@H]2O[C@@H](CN)[C@@H](O)[C@H](O)[C@H]2N)[C@H](N)[C@@H](O)[C@@H]1O has a kcat/Km [1] of less than 0.01 ×10⁴ /M/s, an MIC [2] of 16 µg/mL (≈ 12.2 µM) and an MIC [3] of 500 µg/mL (≈ 382 µM). It also gave a Km [4] greater than 500 µM, a Vmax [4] of less than 0.1 µmol/min/mg and a kcat [4] of less than 0.05 s⁻¹. The MIC [5] was 32 µg/mL (≈ 24.4 µM), the MIC [6] was 8 µg/mL (≈ 6.11 µM) and the MIC [7] was 64 µg/mL (≈ 48.9 µM). It also gave an MIC [8] of 2 µg/mL (≈ 1.53 µM).
For NC[C@@H]1O[C@H](O[C@H]2[C@@H](O)[C@H](O[C@@H]3[C@@H](O)[C@H](N)C[C@H](N)[C@H]3O[C@H]3O[C@H](CN)[C@@H](O)[C@H](O)[C@H]3N)O[C@@H]2CNC(=O)CCC(=O)O)[C@H](N)[C@@H](O)[C@@H]1O, the kcat/Km [1] was 0.81 ×10⁴ /M/s, the MIC [2] was 64 µg/mL (≈ 89.7 µM) and the MIC [3] was no less than 2000 µg/mL. For the same compound, the Km [4] was 53 µM, the Vmax [4] was 0.86 µmol/min/mg and the kcat [4] was 0.43 s⁻¹. It also gave an MIC [5] of 64 µg/mL (≈ 89.7 µM), an MIC [6] of 32 µg/mL (≈ 44.8 µM) and an MIC [7] of 250 µg/mL (≈ 350 µM). For the same compound, the MIC [8] was 8 µg/mL (≈ 11.2 µM).
With NC[C@@H]1O[C@H](O[C@H]2[C@@H](O)[C@H](O[C@@H]3[C@@H](O)[C@H](N)C[C@H](N)[C@H]3O[C@H]3O[C@H](CN)[C@@H](O)[C@H](O)[C@H]3N)O[C@@H]2Cn2cc(C3CCCCN3)nn2)[C@H](N)[C@@H](O)[C@@H]1O (stereo not given in full) the kcat/Km [1] was 0.18 ×10⁴ /M/s, the MIC [2] was 16 µg/mL (≈ 21.4 µM) and the MIC [3] was no less than 2000 µg/mL. The Km [4] was 150 µM, the Vmax [4] was 0.54 µmol/min/mg and the kcat [4] was 0.27 s⁻¹. For the same compound, the MIC [5] was 8 µg/mL (≈ 10.7 µM), the MIC [6] was 16 µg/mL (≈ 21.4 µM) and the MIC [7] was 125 µg/mL (≈ 167 µM). For the same compound, the MIC [8] was 2 µg/mL (≈ 2.67 µM).
NC[C@@H]1O[C@H](O[C@H]2[C@@H](O)[C@H](O[C@@H]3[C@@H](O)[C@H](N)C[C@H](N)[C@H]3O[C@H]3O[C@H](CN)[C@@H](O)[C@H](O)[C@H]3N)O[C@@H]2CNC(=O)[C@@H](N)Cc2c[nH]c3ccccc23)[C@H](N)[C@@H](O)[C@@H]1O was tested, and the kcat/Km [1] was 0.1 ×10⁴ /M/s, the MIC [2] was 16 µg/mL (≈ 20 µM) and the MIC [3] was no less than 2000 µg/mL. For the same compound, the Km [4] was 322 µM, the Vmax [4] was 0.57 µmol/min/mg and the kcat [4] was 0.29 s⁻¹. For the same compound, the MIC [5] was 16 µg/mL (≈ 20 µM), the MIC [6] was 8 µg/mL (≈ 10 µM) and the MIC [7] was 64 µg/mL (≈ 80 µM). The MIC [8] was 2 µg/mL (≈ 2.5 µM).

— ChEMBL document CHEMBL1140232, “Surprising alteration of antibacterial activity of 5"-modified neomycin against resistant bacteria” (2008)
